Results: PubChem BioAssay
Activity calls are given as the source filed them.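 How the source made its calls, unless noted: active means compounds giving at least 50% inhibition in the cell-based MKP-3 phosphatase rescue imaging test; inactive means the rest.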

Tests used:
[1] = inhibitors of TNFa-induced NFkB p65 translocation, primary screen, imaging, HUVEC, MLSMR starter and 10KST1 sets (AID 438;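 active means inhibition above 20% together with a positive visual image hit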;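 further: compound added about 3h40 before a 20 min TNFalpha stimulation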;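 on inhibition: signal is the nuclear over cytoplasmic p65 intensity ratio per well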); details: HUVEC TNFa-induced p65 nuclear translocation; cell count: measured here: nuclei count (cytotoxicity indicator), at 2.08 µM; inhibition: at 2 µM, stronger effect = higher value, 0% TNFa-plus-vehicle, 100% no-TNFa wells
[2] = inhibitors of E-selectin induction by TNFa, primary screen, imaging, HUVEC, immunofluorescence, MLSMR starter and 10KST1 sets (AID 487;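 active means visually confirmed hit in the image check and inhibition above 20%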;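 on inhibition: signal is fraction of cell area covered by stained E-selectin grains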;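 on nuclei count: 100% = median nuclei count of all wells on the same plate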); details: HUVEC TNFalpha-induced E-selectin immunofluorescence imaging, at 2 µM; inhibition: stronger effect = higher value; nuclei count: measured here: cell number, toxicity
[3] = DUSP6 inhibitors restoring Erk phosphorylation by chemical complementation, primary imaging in DUSP6-transfected HeLa (AID 609); details: HeLa MKP-3 transfected, phospho-Erk imaging KS statistic, at 10 µM, cells stimulated with TPA for 15 min;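 on inhibition: phospho-Erk level distribution per well compared with pooled transfected vehicle control wells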
[4] = biological target: Dual specificity protein phosphatase 6 (Homo sapiens) (UniProt Q16828); test: as above; details: HeLa MKP-3 transfected, phospho-Erk imaging KS statistic; at 10 µM; stronger effect = higher value; cells stimulated with TPA for 15 min
[5] = biological target: Voltage-gated potassium channel subunit beta-2 (Rattus norvegicus) (UniProt P62483); test: KvBeta enzyme negative modulators, primary screen, biochemical, NADPH fluorescence (AID 622;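 active means fluorescence slope higher than the sample average by over 3 SD, cut at about -0.22 in these data, passing the limit was not always enough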;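 further: slope of raw intensity against log time taken from 70 to 1610 s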); details: recombinant KvBeta, 4-cyanobenzaldehyde reduction, at 10 µM, stronger effect = higher value
[6] = biological target: Voltage-gated potassium channel subunit beta-2 (Rattus norvegicus) (UniProt P62483); test: KvBeta positive modulators, primary screen, biochemical, NADPH fluorescence (AID 623;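 active means NADPH fluorescence slope more negative than the mean of all samples by about 3 SD, 99.7% confidence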;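 further: fluorescence intensity change per second fitted from 20 to 320 s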); details: Recombinant KvBeta, NADPH fluorescence decrease slope, 10 min; at 10 µM; stronger effect = lower value
[7] = biological target: Muscarinic acetylcholine receptor M4 (Homo sapiens) (UniProt P08173); test: compounds altering M4/GIRK thallium flux, either direction, primary screen, M4 allosteric agonist project, cell-based, HEK293 M4/GIRK, BTC-AM (AID 625;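 active means fluorescence slope after compound addition differing from the mean of all tested samples at 99.7% confidence, mostly higher but some lower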;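 further: thallium influx through GIRK channels coupled to M4 in HEK293 cells with BTC-AM dye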); details: at 10 µM, actives lie on both sides
In short: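 Material – HEK293 cells with M4 receptor and GIRK channels · Buffer or medium – pH 7.3 thallium assay buffer · Doses – one dose, 10 µM final · Timing – cells overnight at 37 °C, BTC-AM loading 1 h, reads 2 min total · Measured by – kinetic fluorescence with BTC-AM dye · Controls – carbachol and DMSO controls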

[8] = inhibitors of larval lipid processing in zebrafish, primary screen, whole organism, PED6 fluorescence, gall bladder and intestine (AID 686;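 active means a full or partial loss of lipid-probe fluorescence in the fish gall bladder, intestine or both, judged by eye; inactive means no fluorescence loss, or compound toxic to the fish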;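 further: larvae 5 to 7 days old with five fish per well; signal comes from phospholipase A2 cleavage of quenched PED6 carried via bile; overnight exposure to compound and PED6 before scoring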); details: Zebrafish larvae PED6 lipid processing, fluorescence scoring; screened at 20 µM (by protocol)
In short: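 system = live zebrafish larvae aged 5-7 days, whole organism | probe or stimulus = ingested quenched lipid PED6 at 100 nM | doses = 20 µM single dose | timing = overnight exposure | detection = fluorescence microscopy with visual scoring of gall bladder and intestine | read-out = visual per-well fluorescence inhibition score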

[9] = inhibitors of Chlamydomonas gravitaxis, primary screen, whole organism, Chlamydomonas reinhardtii, WT vs cilia-less mutant, absorbance, 96-well (AID 463189;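 active means inhibition at or above 50% relative to wild type and mutant plate controls; inactive means inhibition below 50%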;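 further: 0% = wild type cc124 cells in DMSO and 100% = ciliumless bld1 mutant cells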); details: OD600 absorbance, 2 days, at 10 µM, stronger effect = higher value
[10] = measured here: cell density z-score
[11] = measured here: nuclear c-Myc green intensity z-score
[12] = measured here: nuclear pErk red intensity z-score, stronger effect = higher value

Sequence of Voltage-gated potassium channel subunit beta-2 (Rattus norvegicus) (P62483 whole entry, looked up): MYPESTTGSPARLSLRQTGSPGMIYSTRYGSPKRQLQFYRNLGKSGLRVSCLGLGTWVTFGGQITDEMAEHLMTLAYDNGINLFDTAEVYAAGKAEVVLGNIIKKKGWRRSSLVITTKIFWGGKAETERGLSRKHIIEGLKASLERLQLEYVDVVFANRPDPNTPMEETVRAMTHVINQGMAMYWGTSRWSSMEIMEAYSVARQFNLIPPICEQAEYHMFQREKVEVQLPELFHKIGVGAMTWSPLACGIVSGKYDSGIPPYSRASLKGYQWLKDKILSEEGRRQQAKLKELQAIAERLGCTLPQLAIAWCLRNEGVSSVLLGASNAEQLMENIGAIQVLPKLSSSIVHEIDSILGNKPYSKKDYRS
Sequence of Muscarinic acetylcholine receptor M4 (Homo sapiens) (P08173 whole entry, looked up): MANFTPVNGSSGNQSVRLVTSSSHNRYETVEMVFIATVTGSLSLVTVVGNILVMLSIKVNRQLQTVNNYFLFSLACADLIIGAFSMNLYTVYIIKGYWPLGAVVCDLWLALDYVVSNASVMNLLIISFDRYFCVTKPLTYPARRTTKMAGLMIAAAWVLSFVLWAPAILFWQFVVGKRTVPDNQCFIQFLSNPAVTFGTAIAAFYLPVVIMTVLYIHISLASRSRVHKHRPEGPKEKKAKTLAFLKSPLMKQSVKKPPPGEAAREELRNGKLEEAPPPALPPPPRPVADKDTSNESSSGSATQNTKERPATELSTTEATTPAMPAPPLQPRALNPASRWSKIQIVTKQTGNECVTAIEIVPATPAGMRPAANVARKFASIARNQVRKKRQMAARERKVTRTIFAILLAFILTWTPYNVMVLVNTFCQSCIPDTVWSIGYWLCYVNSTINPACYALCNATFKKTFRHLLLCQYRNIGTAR
Sequence of Dual specificity protein phosphatase 6 (Homo sapiens) (Q16828 whole entry, looked up): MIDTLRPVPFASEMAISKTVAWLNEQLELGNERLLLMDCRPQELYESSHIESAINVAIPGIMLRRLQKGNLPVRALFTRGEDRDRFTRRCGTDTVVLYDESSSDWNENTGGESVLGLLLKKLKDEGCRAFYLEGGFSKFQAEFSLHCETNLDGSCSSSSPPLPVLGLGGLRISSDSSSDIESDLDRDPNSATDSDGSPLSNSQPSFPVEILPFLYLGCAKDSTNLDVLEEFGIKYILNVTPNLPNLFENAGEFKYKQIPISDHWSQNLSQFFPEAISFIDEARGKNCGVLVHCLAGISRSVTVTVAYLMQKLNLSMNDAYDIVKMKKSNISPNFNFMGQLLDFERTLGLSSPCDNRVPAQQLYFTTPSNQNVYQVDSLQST

With `CN(CCCCCC(=O)/C=N/O)Cc1ccccc1` the cell count [1] was 673, the inhibition [1] was -7.2% (inactive) and the inhibition [2] was -29.9% (inactive). The nuclei count [2] was 182%, the z-score [3, 10] was -0.259 and the z-score [3, 11] was -0.553. The z-score [3, 12] was -0.0581, the inhibition [4] was -9.53% (inactive) and the fluorescence slope [5] was -0.493 (inactive). For the same compound, the NADPH fluorescence slope [6] was -9.8e-05 (inactive), the fluorescence slope [7] was 0.00525 (inactive) and the outcome [8] was “inactive”. The inhibition [9] was 23.8% (inactive).
For `Cc1nn2cnc3sc4c(c3c2nc1=O)CCCC4`, the cell count [1] was 535, the inhibition [1] was -9.5% (inactive) and the inhibition [2] was -186% (inactive). For the same compound, the nuclei count [2] was 145%, the z-score [3, 10] was 0.522 and the z-score [3, 11] was -0.702. For the same compound, the z-score [3, 12] was -1.01, the inhibition [4] was 13.9% (inactive) and the fluorescence slope [5] was -0.364 (inactive). For the same compound, the NADPH fluorescence slope [6] was -2.5e-05 (inactive), the fluorescence slope [7] was 0.00519 (inactive) and the outcome [8] was “inactive”. For the same compound, the inhibition [9] was 19.9% (inactive).
With `CSc1nc2sc3c(c2c2nnnn12)CCCC3` the cell count [1] was 506, the inhibition [1] was -14.9% (inactive) and the inhibition [2] was -77.3% (inactive). It also gave a nuclei count [2] of 118%, a z-score [3, 10] of 0.676 and a z-score [3, 11] of -0.0981. For the same compound, the z-score [3, 12] was -1.25, the inhibition [4] was -5.81% (inactive) and the fluorescence slope [5] was -0.455 (inactive). The NADPH fluorescence slope [6] was -7.9e-06 (inactive), the fluorescence slope [7] was 0.00421 (inactive) and the outcome [8] was “inactive”. The inhibition [9] was 31% (inactive).
With `COc1ccc(/C(O)=C2\C(=O)C(=O)N(Cc3ccco3)C2c2cc(OC)ccc2OC)cc1` (configuration not stated) the cell count [1] was 613, the inhibition [1] was -13.1% (inactive) and the inhibition [2] was -6% (inactive). The nuclei count [2] was 161%, the z-score [3, 10] was 0.378 and the z-score [3, 11] was -0.392. For the same compound, the z-score [3, 12] was -0.39, the inhibition [4] was 5.42% (inactive) and the fluorescence slope [5] was -0.452 (inactive). For the same compound, the NADPH fluorescence slope [6] was -1.6e-05 (inactive), the fluorescence slope [7] was 0.00573 (inactive) and the outcome [8] was “inactive”. The inhibition [9] was -2.62% (inactive).
With `COc1cccc(C2/C(=C(\O)c3ccc(OC)c(OC)c3)C(=O)C(=O)N2c2cc(C)on2)c1` (configuration not stated) the cell count [1] was 715, the inhibition [1] was 1.5% (inactive) and the inhibition [2] was -63.2% (inactive). It also gave a nuclei count [2] of 178%, a z-score [3, 10] of -0.072 and a z-score [3, 11] of -0.154. The z-score [3, 12] was 1.26, the inhibition [4] was -4.7% (inactive) and the fluorescence slope [5] was -0.449 (inactive). The NADPH fluorescence slope [6] was -3e-05 (inactive), the fluorescence slope [7] was 0.00553 (inactive) and the outcome [8] was “inactive”. For the same compound, the inhibition [9] was -1.1% (inactive).
For `N#Cc1nc(-c2cccs2)oc1NCc1ccc2c(c1)OCO2`, the cell count [1] was 624, the inhibition [1] was -4.4% (inactive) and the inhibition [2] was -132% (inactive). The nuclei count [2] was 157%, the z-score [3, 10] was -0.376 and the z-score [3, 11] was -0.933. The z-score [3, 12] was 0.595, the inhibition [4] was 7.83% (inactive) and the fluorescence slope [5] was -0.404 (inactive). For the same compound, the NADPH fluorescence slope [6] was -1.3e-05 (inactive), the fluorescence slope [7] was 0.00406 (inactive) and the outcome [8] was “inactive”. For the same compound, the inhibition [9] was 30.7% (inactive).
In the case of `COC(=O)NC(Nc1sc2c(c1C(N)=O)CCCC2)(C(=O)OC)C(F)(F)F` (configuration not stated), the cell count [1] is reported as 713, the inhibition [1] is reported as 11.7% (inactive) and the inhibition [2] is reported as -59.3% (inactive). For the same compound, the nuclei count [2] was 147%, the z-score [3, 10] was 0.143 and the z-score [3, 11] was -0.0847. For the same compound, the z-score [3, 12] was -0.638, the inhibition [4] was -11.4% (inactive) and the fluorescence slope [5] was -0.431 (inactive). The NADPH fluorescence slope [6] was -7.5e-05 (inactive), the fluorescence slope [7] was 0.00518 (inactive) and the outcome [8] was “inactive”. The inhibition [9] was -3.75% (inactive).
In the case of `COCCNC(=O)C(C#N)c1nc2ccccc2nc1N1CCN(Cc2ccc3c(c2)OCO3)CC1` (configuration not stated), the cell count [1] is reported as 737, the inhibition [1] is reported as -8.1% (inactive) and the inhibition [2] is reported as 11.8% (inactive). For the same compound, the nuclei count [2] was 172%, the z-score [3, 10] was -1.49 and the z-score [3, 11] was 1.08. For the same compound, the z-score [3, 12] was 1.16, the inhibition [4] was -2.09% (inactive) and the fluorescence slope [5] was -0.474 (inactive). For the same compound, the NADPH fluorescence slope [6] was -0.000128 (inactive), the fluorescence slope [7] was 0.00436 (inactive) and the outcome [8] was “inactive”. The inhibition [9] was 4.28% (inactive).
In the case of `COc1ccccc1NC(=O)c1c(C)cc(=O)oc1C`, the cell count [1] is reported as 601, the inhibition [1] is reported as -14.3% (inactive) and the inhibition [2] is reported as 35.3% (inactive). The nuclei count [2] was 145%, the z-score [3, 10] was -0.227 and the z-score [3, 11] was -0.0987. The z-score [3, 12] was -0.0601, the inhibition [4] was -4.59% (inactive) and the fluorescence slope [5] was -0.409 (inactive). The NADPH fluorescence slope [6] was -3e-05 (inactive), the fluorescence slope [7] was 0.00639 (inactive) and the outcome [8] was “inactive”. For the same compound, the inhibition [9] was 17.9% (inactive).
With `CSc1nc2[nH]c3c(c2c2nnnn12)CCCC3` the cell count [1] was 571, the inhibition [1] was -2.3% (inactive) and the inhibition [2] was -139% (inactive). For the same compound, the nuclei count [2] was 145%, the z-score [3, 10] was 0.625 and the z-score [3, 11] was 0.274. The z-score [3, 12] was -0.282, the inhibition [4] was 13.4% (inactive) and the fluorescence slope [5] was -0.341 (inactive). The NADPH fluorescence slope [6] was 0.000139 (inactive), the fluorescence slope [7] was 0.00402 (inactive) and the outcome [8] was “inactive”. The inhibition [9] was 79.4% (active).
In the case of `COC(=O)c1c(C)[nH]c(C(=O)OCc2ccc(F)cc2)c1C`, the cell count [1] is reported as 693, the inhibition [1] is reported as -3.8% (inactive) and the inhibition [2] is reported as 50.5% (inactive). The nuclei count [2] was 160%, the z-score [3, 10] was -0.559 and the z-score [3, 11] was -1.43. For the same compound, the z-score [3, 12] was -0.0192, the inhibition [4] was 7.21% (inactive) and the fluorescence slope [5] was -0.461 (inactive). The NADPH fluorescence slope [6] was -1.9e-05 (inactive), the fluorescence slope [7] was 0.00635 (inactive) and the outcome [8] was “inactive”. For the same compound, the inhibition [9] was 80.6% (active).
With `COC(=O)c1cc(Br)c(=O)n(-c2cc(C)on2)c1` the cell count [1] was 650, the inhibition [1] was -3.9% (inactive) and the inhibition [2] was 23.3% (inactive). The nuclei count [2] was 115%, the z-score [3, 10] was -0.164 and the z-score [3, 11] was -1.68. For the same compound, the z-score [3, 12] was 0.836, the inhibition [4] was -2.91% (inactive) and the fluorescence slope [5] was -0.438 (inactive). The NADPH fluorescence slope [6] was -1.4e-05 (inactive), the fluorescence slope [7] was 0.00456 (inactive) and the outcome [8] was “inactive”. For the same compound, the inhibition [9] was 8.55% (inactive).
With `Cc1ccc(-n2ncc3c(NCCCN4CCCC4=O)ncnc32)c(C)c1` the cell count [1] was 563, the inhibition [1] was -12.5% (inactive) and the inhibition [2] was -40.1% (inactive). For the same compound, the nuclei count [2] was 134%, the z-score [3, 10] was 0.612 and the z-score [3, 11] was -0.125. The z-score [3, 12] was -2.3, the inhibition [4] was 13.4% (inactive) and the fluorescence slope [5] was -0.358 (inactive). For the same compound, the NADPH fluorescence slope [6] was 1.3e-05 (inactive), the fluorescence slope [7] was 0.00773 (inactive) and the outcome [8] was “inactive”. For the same compound, the inhibition [9] was 0.102% (inactive).
For `CCCCOc1ccc(C(=O)N2CCCC2C(=O)O)cc1` (configuration not stated), the cell count [1] was 675, the inhibition [1] was 2.7% (inactive) and the inhibition [2] was 22.4% (inactive). It also gave a nuclei count [2] of 146%, a z-score [3, 10] of 0.371 and a z-score [3, 11] of 0.251. For the same compound, the z-score [3, 12] was 0.422, the inhibition [4] was -13.3% (inactive) and the fluorescence slope [5] was -0.458 (inactive). The NADPH fluorescence slope [6] was -4.7e-05 (inactive), the fluorescence slope [7] was 0.00494 (inactive) and the outcome [8] was “inactive”. The inhibition [9] was 7.22% (inactive).
